Measurements taken from ChEMBL document CHEMBL3272294, “Antiviral activity of some beta-diketones. 1. Aryl alkyl diketones. In vitro activity against both RNA and DNA viruses” (1977).
Converted amounts (≈) assume the structure as drawn. The source made the active and inactive calls. The calls are words filed in the database; no cut-off is given here.

Tests used:
Equine rhinovirus = assay: Antiviral activity against Equine rhinovirus assessed as inhibition of virus-induced cytopathic effect at 33 degC after 48 hrs by two-fold dilution method
Human alphaherpesvirus 2 [1] = assay: Antiviral activity against Herpes simplex virus 2 assessed as inhibition of virus-induced cytopathic effect at 37 degC after 72 hrs by two-fold dilution method; type: functional; settings: for MIC: Human alphaherpesvirus 2, 72 h
Procedure, shortened: (§1)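 Susceptible monolayers in stationary tubes were infected with 100 tissue culture infective doses and allowed to adsorb for 1 h. Compound was then added in M-199 with 5% inactivated fetal calf serum at 50–0.3 μg/mL in twofold dilutions, four tubes per dilution. Tubes were held at 37 °C and CPE was scored at 48 and 72 h. MIC is the lowest nontoxic level giving complete CPE inhibition, with toxicity read from uninfected parallel tubes.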

Influenza A virus [2] = assay: Antiviral activity against Influenza A2 virus Jap 170 infected in ferret trachea assessed as reduction in viral yield at 200 ug/ml after 3 days followed by compound-washout measured after 24 hrs by chick embryo-based hemagglutination titration method relative to control; type: functional; parameters: scale not given: the % may be the effect or the level left
rhinovirus A2 = assay: Antiviral activity against Human rhinovirus 2 assessed as inhibition of virus-induced cytopathic effect at 37 degC after 72 hrs by two-fold dilution method; type: functional; settings: Rhinovirus A
Human alphaherpesvirus 1 [3] = assay: Antiviral activity against Herpes simplex virus 1 Sheely assessed as inhibition of virus-induced cytopathic effect at 37 degC after 72 hrs by two-fold dilution method; type: functional; settings: Human alphaherpesvirus 1, Sheely
Procedure, shortened: as §1

[4] = Antiviral activity against Human rhinovirus 17 assessed as inhibition of virus-induced cytopathic effect at 37 degC after 72 hrs by two-fold dilution method; type: functional, Human rhinovirus B17; settings: Rhinovirus B
Influenza A virus [5] = assay: Antiviral activity against Influenza A2 virus Jap 170 infected in ferret trachea assessed as reduction in viral yield at 100 ug/ml after 3 days followed by compound-washout measured after 24 hrs by chick embryo-based hemagglutination titration method relative to control; type: functional; parameters: scale not given: the % may be the effect or the level left
[6] = system: unidentified influenza virus; assay: Antiviral activity against Parainfluenza virus assessed as inhibition of virus-induced cytopathic effect at 37 degC after 72 hrs by two-fold dilution method; type: functional
Procedure, shortened: as §1

rhinovirus B14 = assay: Antiviral activity against Human rhinovirus 14 assessed as inhibition of virus-induced cytopathic effect at 37 degC after 72 hrs by two-fold dilution method; type: functional; settings: Rhinovirus B
Human alphaherpesvirus 1 [7] = assay: Antiviral activity against Herpes simplex virus 1 assessed as inhibition of virus-induced cytopathic effect at 37 degC after 72 hrs by two-fold dilution method; type: functional; settings: Human alphaherpesvirus 1, 72 h
Procedure, shortened: as §1

[8] = system: Respiratory syncytial virus; assay: Antiviral activity against Respiratory syncytial virus assessed as inhibition of virus-induced cytopathic effect at 37 degC after 72 hrs by two-fold dilution method; type: functional; settings: human respiratory syncytial virus
Procedure, shortened: as §1

Human alphaherpesvirus 2 [9] = assay: Antiviral activity against Herpes simplex virus 2 Curtis assessed as inhibition of virus-induced cytopathic effect at 37 degC after 72 hrs by two-fold dilution method; type: functional; settings: Human alphaherpesvirus 2, Curtis
Procedure, shortened: as §1

Row | Compound | MIC (Equine rhinovirus) | also measured
1 | CCC(=O)C(CCCCCCc1ccc(OC(=O)c2cccc(OC)c2)cc1)C(=O)CC | 3 µg/mL (≈ 6.84 µM) | 
2 | CCC(=O)C(CCCCCCc1ccc(Cl)cc1O)C(=O)CC | 0.7 µg/mL (≈ 2.07 µM) | 
3 | CCC(=O)C(CC/C(=C/CCc1ccc2c(c1)OCO2)CC)C(C)=O (centres undefined) | 12 µg/mL (≈ 34.8 µM) | 
4 | CCC(=O)C(CCC(CC)CCCc1ccc2c(c1)OCO2)C(=O)CC (centres undefined) | 3 µg/mL (≈ 8.32 µM) | 
5 | CCC(=O)C(CCCCCCc1ccc(OC(=O)c2cccc(C)c2)cc1)C(=O)CC | 3 µg/mL (≈ 7.1 µM) | 
6 | CCC(=O)C(CC/C(C)=C/CCc1ccc2c(c1)OCO2)C(=O)CC | 3 µg/mL (≈ 8.71 µM) | 
7 | CCC(=O)C(CCCCCCc1ccc(OC(F)(F)F)cc1)C(=O)CC | 6 µg/mL (≈ 16.1 µM) | 
8 | CCC(=O)C(CC/C=C/CCc1cc(OC)c(OCc2ccccc2)c(OC)c1)C(=O)CC | 6 µg/mL (≈ 13.3 µM) | 
9 | CCC(=O)C(CCCCCCCc1ccc(O)cc1)C(=O)CC | 6 µg/mL (≈ 18.8 µM) | MIC (Human alphaherpesvirus 2 [1]): 6 µg/mL (≈ 18.8 µM)
10 | CCC(=O)C(CC/C(=C/C=C/c1ccc2c(c1)OCO2)CC)C(=O)CC | 6 µg/mL (≈ 16.8 µM) | 
11 | CCC(=O)C(CC/C=C/CCc1ccc(OC(F)(F)F)cc1)C(=O)CC | 6 µg/mL (≈ 16.2 µM) | 
12 | CCC(=O)C(CC/C(=C/CCc1ccc(C(=O)OC)cc1)CC)C(=O)CC | 25 µg/mL (≈ 67.1 µM) | 
13 | CCC(=O)C(CCCCc1ccc(O)cc1)C(=O)CC | 6 µg/mL (≈ 21.7 µM) | MIC (Human alphaherpesvirus 2 [1]): 12 µg/mL (≈ 43.4 µM)
14 | CCC(=O)C(CCCCCc1ccc(O)cc1)C(=O)CC | 12 µg/mL (≈ 41.3 µM) | MIC (Human alphaherpesvirus 2 [1]): 12 µg/mL (≈ 41.3 µM)
15 | CCC(=O)C(CCCCCCc1ccc(C)cc1)C(=O)CC | 6 µg/mL (≈ 19.8 µM) | 
16 | CCC(=O)C(CCCCCCc1ccc(Cl)cc1)C(=O)CC | 1.5 µg/mL (≈ 4.65 µM) | 
17 | CCC(=O)C(CCCCCCc1ccc(Cl)cc1OC)C(=O)CC | 3 µg/mL (≈ 8.5 µM) | 
18 | CCC(=O)C(CCCCCCc1ccc(OC(=O)c2ccccc2C)cc1)C(=O)CC | 6 µg/mL (≈ 14.2 µM) | 
19 | CCC(=O)C(CCCCCCc1ccc(O)cc1)C(=O)CC | 3 µg/mL (≈ 9.85 µM) | Activity (Influenza A virus [2]): 99.9%; MIC (rhinovirus A2): 3 µg/mL (≈ 9.85 µM); MIC (Human alphaherpesvirus 1 [3]): 12 µg/mL (≈ 39.4 µM); MIC [4]: 6 µg/mL (≈ 19.7 µM); MIC (Human alphaherpesvirus 2 [1]): 12 µg/mL (≈ 39.4 µM); Activity (Influenza A virus [5]): 94%; MIC [6]: 3 µg/mL (≈ 9.85 µM); MIC (rhinovirus B14): 6 µg/mL (≈ 19.7 µM); MIC (Human alphaherpesvirus 1 [7]): 12 µg/mL (≈ 39.4 µM); MIC [8]: 6 µg/mL (≈ 19.7 µM); MIC (Human alphaherpesvirus 2 [9]): 12 µg/mL (≈ 39.4 µM)
20 | CCC(=O)C(CCCCCCc1ccc(O)c(O)c1)C(=O)CC | 1.5 µg/mL (≈ 4.68 µM) | 
21 | CCC(=O)C(CCCCCCCCCc1ccc(O)cc1)C(=O)CC |  | MIC (Human alphaherpesvirus 2 [1]): 6 µg/mL (≈ 17.3 µM)
22 | CCC(=O)C(CC/C=C/CCc1ccc(NC(C)=O)cc1)C(=O)CC | 12 µg/mL (≈ 34.9 µM) | 
23 | CCC(=O)C(CCCCCCc1ccccc1OC)C(=O)CC | 12 µg/mL (≈ 37.7 µM) | 

Row | Compound | MIC (Equine rhinovirus) | also measured
24 | CCC(=O)C(CC/C=C/CCc1ccc2c(c1)OCO2)C(=O)CC | 3 µg/mL (≈ 9.08 µM) | 
25 | CCCC(=O)C(CC/C(=C/CCc1ccc2c(c1)OCO2)CC)C(=O)OCC (centres undefined) | 12 µg/mL (≈ 30.9 µM) | 
26 | Nc1ncnc2c1ncn2[C@@H]1O[C@H](CO)[C@@H](O)[C@@H]1O [VIDARABINE] |  | MIC (Human alphaherpesvirus 1 [3]): 12 µg/mL (≈ 44.9 µM); MIC (Human alphaherpesvirus 2 [9]): 12 µg/mL (≈ 44.9 µM)
27 | O=c1[nH]c(=O)n([C@H]2C[C@H](O)[C@@H](CO)O2)cc1I [IDOXURIDINE] |  | MIC (Human alphaherpesvirus 1 [3]): 6 µg/mL (≈ 16.9 µM); MIC (Human alphaherpesvirus 2 [9]): 6 µg/mL (≈ 16.9 µM)
28 | CCC(=O)C(CCCCCCc1ccccc1O)C(=O)CC | 6 µg/mL (≈ 19.7 µM) | 
29 | CCC(=O)C(CC/C(=C/CCc1ccc2c(c1)OCO2)CC)C(=O)CC | 6 µg/mL (≈ 16.7 µM) | 
30 | CCC(=O)C(CCCCCCCCCCc1ccc(O)cc1)C(=O)CC | 12 µg/mL (≈ 33.3 µM) | MIC (Human alphaherpesvirus 2 [1]): 12 µg/mL (≈ 33.3 µM)
31 | CC/C(=C\CCc1ccc2c(c1)OCO2)CCC1CCCC1=O (centres undefined) | 6 µg/mL (≈ 19.1 µM) | 
32 | CCC(=O)C(CCCCCCc1ccc(OC(=O)c2ccc(C)cc2)cc1)C(=O)CC | 12 µg/mL (≈ 28.4 µM) | 
33 | Nc1ccn([C@@H]2O[C@H](CO)[C@@H](O)[C@@H]2O)c(=O)n1 [CYTARABINE] |  | MIC (Human alphaherpesvirus 1 [3]): < 3 µg/mL; MIC (Human alphaherpesvirus 2 [9]): < 3 µg/mL
34 | CCC(=O)C(CCCCCCc1ccc(OC(C)=O)cc1)C(=O)CC | 6 µg/mL (≈ 17.3 µM) | 
35 | CCC(=O)C(CCCCCCc1ccccc1)C(=O)CC | 6 µg/mL (≈ 20.8 µM) | 
36 | CCC(=O)C(CCCCCCc1ccc(OC(=O)c2cc(OC)c(OC)c(OC)c2)cc1)C(=O)CC | 6 µg/mL (≈ 12 µM) | 
37 | CCC(=O)C(CCCCCCc1ccc(OC)cc1)C(=O)CC | 3 µg/mL (≈ 9.42 µM) | 
38 | CCC(=O)C(CCCCCCc1cccc(O)c1)C(=O)CC | 6 µg/mL (≈ 19.7 µM) | 
39 | CCC(=O)C(CCCc1ccc(O)cc1)C(=O)CC |  | inhibition (Human alphaherpesvirus 2 [1]): inactive
40 | CCOC(=O)C(CC/C(=C/CCc1ccc2c(c1)OCO2)CC)C(C)=O (centres undefined) | 6 µg/mL (≈ 16.6 µM) | 
41 | CCC(=O)C(CCCCCCCCc1ccc(O)cc1)C(=O)CC | 3 µg/mL (≈ 9.02 µM) | MIC (Human alphaherpesvirus 2 [1]): 3 µg/mL (≈ 9.02 µM)
42 | CC/C(=C\CCc1ccc2c(c1)OCO2)CCC(C(C)=O)C(C)=O | 6 µg/mL (≈ 18.2 µM) | 
43 | CCC(=O)C(CCCCCCc1ccc(Cl)cc1Cl)C(=O)CC | 3 µg/mL (≈ 8.4 µM) | 
44 | CCC(=O)C(CCCCCCc1ccc2c(c1)OCO2)C(=O)CC | 6 µg/mL (≈ 18 µM) | 
45 | CCC(=O)C(CC/C=C/CCc1ccc(OCc2ccccc2)cc1)C(=O)CC | 3 µg/mL (≈ 7.64 µM) | 
